The source of these data is article PMC3172161 (ACS chemical neuroscience, 2011).

Like-named read-outs stand apart in the source and are kept apart here.

The subject of one data set is male CD-1 mice. The data set is described as follows: Marble burying model of anxiety. It counts as in vivo, mouse. The settings on record: 15 minute pretreatment. The essentials:
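Male CD-1 mice (30–35 g) were habituated 30 min to the test room. After 15 min pretreatment each was placed alone in a cage with 12 evenly spaced marbles on 2.5 cm bedding. Burying recorded over 30 min; counterbalanced design; Dunnett's test versus vehicle.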

For data set [1], the system named is C57Bl/6J mice. The data set is described as follows: Operant sensation seeking. Type of data set: in vivo, mouse. The settings on record: 10 min prior to sessions. The essentials: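 Male C57Bl/6J mice (3–5 weeks) responded for varied visual and auditory stimuli: 10–14 daily 1 h FR-1 sessions, then 2 h progressive-ratio sessions. Test compound (0, 3, 10, 30 mg/kg in 10% Tween-80) or reference NAM (0, 1.5, 5, 15 mg/kg in saline; 12 FR sessions) given ip, 20 ml/kg, 10 min pre-session. Latin square, doses 48 h apart. Reinforcers earned analysed by repeated-measures ANOVA/Dunnett.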

The target in data set [2] is T1, rat mGlu5 (Rattus norvegicus, UniProt P31424). The data set is described as follows: Calcium mobilization assay. It counts as cell-based. Conditions: for % Glu Max: amplitude of response in the presence of 30 μM test compound as a percentage of maximal response (100 μM glutamate). The essentials: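 HEK293A cells stably expressing rat mGlu5 were plated at 20K/well and grown overnight at 37 °C in 6% CO2. They were loaded with 2 μM Fluo-4 AM at 37 °C in HBSS with 20 mM HEPES and 2.5 mM probenecid. Compound (10-point 1:3 series, 30 μM–1 nM final) was added 140 s before EC20 glutamate, then EC80 glutamate 74 s later. Ca2+ fluorescence read at 1 Hz; IC50 from four-parameter logistic fit.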

Data set [3] has as its target T1, rat mGlu5. The data set is described as follows: Radioligand binding assay, [3H]methoxyPEPy competition. The essentials: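 Competition binding used membranes from rat mGlu5 HEK293A cells (40 μg/well) in 50 mM Tris/0.9% NaCl, pH 7.4, with [3H]methoxyPEPy (2 nM final) and test compound. Incubation was 1 h at room temperature with shaking, then GF/B filtration, 3–4 buffer washes and scintillation counting. Non-specific binding defined with 5 μM MPEP; curves fitted by four-parameter logistic equation.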

For data set [4], the target named is mGlu5 in rat cortical astrocytes (Rattus norvegicus, UniProt P31424). The data set is described as follows: Rat cortical astrocytes assay. It counts as cell-based. Conditions: fixed concentration 10 μM, increasing concentrations of glutamate.
The next data set deals with mGlu1 (Homo sapiens, UniProt Q13255). The data set is described as follows: Cell based functional selectivity assay.
In another data set the target is mGlu2 (Homo sapiens, UniProt Q14416). The data set is described as follows: Cell based functional selectivity assay.
The target of another data set is mGlu3 (Homo sapiens, UniProt Q14832). The data set is described as follows: Cell based functional selectivity assay.
Another data set concerns the target mGlu4 (Homo sapiens, UniProt Q14833). The data set is described as follows: Cell based functional selectivity assay.
Another data set has as its target mGlu7 (Homo sapiens, UniProt Q14831). The data set is described as follows: Cell based functional selectivity assay.
Another data set concerns the target mGlu8 (Homo sapiens, UniProt O00222). The data set is described as follows: Cell based functional selectivity assay.
Data set [5] in a line: Stability in liver microsomes. It counts as in vitro ADME. Conditions: mouse liver microsomes; 1 μM, 15 min, 37 °C, NADPH. The essentials: (§1)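 Test compound at 1 μM was incubated 15 min at 37 °C with shaking, with human or mouse liver microsomes, phosphate buffer and NADPH. Samples were analysed by UPLC-ESI-MS/MS on a C18 column with a formic acid/acetonitrile gradient. % parent remaining was calculated against similarly prepared un-incubated controls.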

Data set [6] in a line: Stability in liver microsomes. Conditions: human liver microsomes; 1 μM, 15 min, 37 °C, NADPH. It counts as in vitro ADME. The essentials: as §1
A short description of data set [7]: Brain homogenate binding assay. Type of data set: in vitro ADME. The settings on record: mouse. The essentials: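 Fresh mouse brains (6–8) were homogenized 1:3 (w/w) in PBS on ice, spiked at 1000 ng/g and run in triplicate. Rapid equilibrium dialysis was against PBS for 4 h at 37 °C, 130 rpm. Matrix-balanced aliquots were extracted with acetonitrile/internal standard and analysed by LC/MS/MS. fu = buffer/homogenate peak-area ratio, corrected for homogenate dilution.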

Data set [8] is described as follows: Plasma protein binding assay. Type of data set: in vitro ADME. The settings on record: mouse.
Data set [9] in a line: Plasma protein binding assay. It counts as in vitro ADME. The settings on record: human.
Data set [10] is described as follows: Mouse pharmacokinetic study, intraperitoneal dosing. Type of data set: in vivo. Put shortly: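 Male CD-1 mice (~30 g) received 10 mg/kg ip as a 0.5 mg/ml microsuspension in 10% Tween 80/water (20 ml/kg). Plasma (cardiac puncture, EDTA) and PBS-washed brains were collected at 15, 30, 60, 180 and 360 min, n=3 per time. Brains homogenized 1:5 (w/w) in PBS; samples precipitated with acetonitrile plus internal standard and run on HPLC/MS/MS. Dilution-corrected; noncompartmental analysis.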

In data set [11] the test system is C57Bl/6J mice. The data set is described as follows: Food reinforcer self-administration, progressive ratio responding. It counts as in vivo, mouse. The settings on record: 3, 10, 30 mg/kg i.p., 10 min prior to sessions. The essentials: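 Male C57Bl/6J mice (3–5 weeks) responded for ~40 μl of 10% vanilla Ensure: 10–14 daily 1 h FR-1 sessions, then 2 h progressive-ratio sessions. Test compound (0, 3, 10, 30 mg/kg in 10% Tween-80) or reference NAM (0, 1.5, 5, 15 mg/kg in saline) given ip, 20 ml/kg, 10 min pre-session. Latin square, doses 48 h apart. Reinforcers earned analysed by repeated-measures ANOVA/Dunnett.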

Setting [12] is: male, CD-1, mouse, brain, ip, 10 mg/kg.
Setting [13] is: mouse, 10 mg/kg intraperitoneal.

T1 sequence (P31424 21-1203): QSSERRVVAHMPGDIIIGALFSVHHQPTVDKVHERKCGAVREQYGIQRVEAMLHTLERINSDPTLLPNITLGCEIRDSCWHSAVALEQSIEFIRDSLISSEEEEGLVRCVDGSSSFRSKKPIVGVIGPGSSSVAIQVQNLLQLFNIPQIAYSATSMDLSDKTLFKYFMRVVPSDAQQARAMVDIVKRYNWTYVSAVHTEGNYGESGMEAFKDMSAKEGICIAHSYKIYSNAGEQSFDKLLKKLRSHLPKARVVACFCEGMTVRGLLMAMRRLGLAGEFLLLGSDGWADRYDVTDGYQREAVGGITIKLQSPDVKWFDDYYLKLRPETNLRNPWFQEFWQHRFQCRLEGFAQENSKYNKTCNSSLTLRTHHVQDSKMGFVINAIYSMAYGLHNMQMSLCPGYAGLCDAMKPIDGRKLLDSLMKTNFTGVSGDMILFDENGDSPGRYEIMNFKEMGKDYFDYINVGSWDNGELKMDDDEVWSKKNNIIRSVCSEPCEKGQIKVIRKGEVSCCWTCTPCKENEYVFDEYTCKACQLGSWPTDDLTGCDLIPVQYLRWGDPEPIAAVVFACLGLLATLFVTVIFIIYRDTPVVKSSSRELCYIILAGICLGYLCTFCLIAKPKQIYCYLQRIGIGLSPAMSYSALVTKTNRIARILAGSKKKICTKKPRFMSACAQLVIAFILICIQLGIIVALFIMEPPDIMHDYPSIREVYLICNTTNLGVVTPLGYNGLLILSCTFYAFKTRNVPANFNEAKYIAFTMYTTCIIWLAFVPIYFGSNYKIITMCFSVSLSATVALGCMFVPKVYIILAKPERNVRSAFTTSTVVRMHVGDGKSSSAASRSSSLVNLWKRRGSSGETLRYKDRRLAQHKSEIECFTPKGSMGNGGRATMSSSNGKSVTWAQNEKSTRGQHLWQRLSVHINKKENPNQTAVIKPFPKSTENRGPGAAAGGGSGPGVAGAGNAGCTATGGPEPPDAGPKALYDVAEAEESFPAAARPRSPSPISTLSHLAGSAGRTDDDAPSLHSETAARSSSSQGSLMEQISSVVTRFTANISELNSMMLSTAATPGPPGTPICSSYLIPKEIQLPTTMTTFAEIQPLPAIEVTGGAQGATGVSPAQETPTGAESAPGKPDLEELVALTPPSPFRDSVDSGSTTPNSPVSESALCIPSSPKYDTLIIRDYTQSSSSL
Sequence of mGlu7 (Q14831 35-915): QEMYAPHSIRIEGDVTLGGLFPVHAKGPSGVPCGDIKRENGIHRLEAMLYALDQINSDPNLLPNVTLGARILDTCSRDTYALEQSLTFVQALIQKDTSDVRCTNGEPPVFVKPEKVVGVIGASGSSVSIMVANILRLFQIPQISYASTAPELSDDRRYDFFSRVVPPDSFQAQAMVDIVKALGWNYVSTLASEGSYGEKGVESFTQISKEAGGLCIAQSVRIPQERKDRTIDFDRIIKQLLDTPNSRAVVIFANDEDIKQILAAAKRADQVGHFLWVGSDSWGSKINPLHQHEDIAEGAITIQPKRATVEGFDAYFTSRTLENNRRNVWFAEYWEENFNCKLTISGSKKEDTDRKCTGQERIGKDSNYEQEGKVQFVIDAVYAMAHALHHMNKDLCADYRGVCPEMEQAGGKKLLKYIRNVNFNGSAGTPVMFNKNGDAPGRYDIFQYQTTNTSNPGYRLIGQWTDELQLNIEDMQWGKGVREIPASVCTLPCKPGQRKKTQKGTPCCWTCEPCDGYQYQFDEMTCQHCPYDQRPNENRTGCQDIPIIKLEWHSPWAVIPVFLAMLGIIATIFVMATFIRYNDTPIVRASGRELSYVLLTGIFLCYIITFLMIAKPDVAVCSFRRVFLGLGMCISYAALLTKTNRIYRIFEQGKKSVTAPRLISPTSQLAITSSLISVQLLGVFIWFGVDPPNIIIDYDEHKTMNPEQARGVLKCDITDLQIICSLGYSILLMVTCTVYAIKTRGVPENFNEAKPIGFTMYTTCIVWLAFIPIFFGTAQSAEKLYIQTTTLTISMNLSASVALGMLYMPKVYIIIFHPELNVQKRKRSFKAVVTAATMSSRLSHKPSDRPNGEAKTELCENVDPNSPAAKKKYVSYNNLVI
Sequence of mGlu5 in rat cortical astrocytes (P31424 21-1203): as the sequence (P31424 21-1203) above
Sequence of mGlu3 (Q14832 23-879): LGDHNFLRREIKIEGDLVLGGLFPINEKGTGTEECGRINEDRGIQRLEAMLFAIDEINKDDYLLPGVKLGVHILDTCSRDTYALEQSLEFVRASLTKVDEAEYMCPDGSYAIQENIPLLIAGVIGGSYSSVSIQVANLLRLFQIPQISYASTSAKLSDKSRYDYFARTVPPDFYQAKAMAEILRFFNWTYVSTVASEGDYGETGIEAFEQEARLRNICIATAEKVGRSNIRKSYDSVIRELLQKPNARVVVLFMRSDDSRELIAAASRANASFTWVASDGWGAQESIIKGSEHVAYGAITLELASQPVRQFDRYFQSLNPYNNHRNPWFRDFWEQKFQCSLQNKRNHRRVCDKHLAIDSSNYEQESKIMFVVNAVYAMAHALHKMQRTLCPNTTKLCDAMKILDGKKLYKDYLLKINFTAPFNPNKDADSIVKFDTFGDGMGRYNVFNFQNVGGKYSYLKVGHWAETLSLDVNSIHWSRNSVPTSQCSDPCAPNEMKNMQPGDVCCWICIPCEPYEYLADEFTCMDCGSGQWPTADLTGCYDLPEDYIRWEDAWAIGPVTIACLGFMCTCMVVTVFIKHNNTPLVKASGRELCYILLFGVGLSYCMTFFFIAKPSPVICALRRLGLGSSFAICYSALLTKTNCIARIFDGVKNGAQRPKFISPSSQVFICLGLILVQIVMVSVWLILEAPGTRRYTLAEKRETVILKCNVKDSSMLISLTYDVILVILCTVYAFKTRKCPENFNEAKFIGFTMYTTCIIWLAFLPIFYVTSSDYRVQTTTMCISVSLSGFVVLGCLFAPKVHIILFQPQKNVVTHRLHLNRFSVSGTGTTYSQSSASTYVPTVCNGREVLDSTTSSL
Sequence of mGlu4 (Q14833 33-912): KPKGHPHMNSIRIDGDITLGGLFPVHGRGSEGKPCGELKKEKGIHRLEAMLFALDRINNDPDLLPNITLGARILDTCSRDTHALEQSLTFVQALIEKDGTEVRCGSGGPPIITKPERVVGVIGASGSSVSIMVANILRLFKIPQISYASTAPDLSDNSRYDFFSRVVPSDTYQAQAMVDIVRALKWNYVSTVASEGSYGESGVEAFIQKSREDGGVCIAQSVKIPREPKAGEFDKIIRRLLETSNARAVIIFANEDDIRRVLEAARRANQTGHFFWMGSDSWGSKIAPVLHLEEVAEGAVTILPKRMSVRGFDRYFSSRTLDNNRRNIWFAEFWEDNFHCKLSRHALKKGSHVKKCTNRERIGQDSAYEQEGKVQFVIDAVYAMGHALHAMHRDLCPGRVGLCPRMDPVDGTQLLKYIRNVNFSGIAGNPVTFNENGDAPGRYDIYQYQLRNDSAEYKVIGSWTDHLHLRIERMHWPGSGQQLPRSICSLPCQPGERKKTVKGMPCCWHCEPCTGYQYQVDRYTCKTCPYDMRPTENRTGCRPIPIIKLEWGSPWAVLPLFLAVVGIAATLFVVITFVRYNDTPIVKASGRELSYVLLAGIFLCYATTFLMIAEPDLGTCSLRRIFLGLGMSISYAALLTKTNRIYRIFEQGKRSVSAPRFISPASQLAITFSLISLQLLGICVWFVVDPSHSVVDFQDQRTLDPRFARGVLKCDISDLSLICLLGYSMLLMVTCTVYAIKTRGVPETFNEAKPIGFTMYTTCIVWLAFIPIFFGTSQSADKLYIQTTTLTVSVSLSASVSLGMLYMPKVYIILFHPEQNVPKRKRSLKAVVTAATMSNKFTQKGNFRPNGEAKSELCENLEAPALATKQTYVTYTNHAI
Sequence of mGlu1 (Q13255 19-1194): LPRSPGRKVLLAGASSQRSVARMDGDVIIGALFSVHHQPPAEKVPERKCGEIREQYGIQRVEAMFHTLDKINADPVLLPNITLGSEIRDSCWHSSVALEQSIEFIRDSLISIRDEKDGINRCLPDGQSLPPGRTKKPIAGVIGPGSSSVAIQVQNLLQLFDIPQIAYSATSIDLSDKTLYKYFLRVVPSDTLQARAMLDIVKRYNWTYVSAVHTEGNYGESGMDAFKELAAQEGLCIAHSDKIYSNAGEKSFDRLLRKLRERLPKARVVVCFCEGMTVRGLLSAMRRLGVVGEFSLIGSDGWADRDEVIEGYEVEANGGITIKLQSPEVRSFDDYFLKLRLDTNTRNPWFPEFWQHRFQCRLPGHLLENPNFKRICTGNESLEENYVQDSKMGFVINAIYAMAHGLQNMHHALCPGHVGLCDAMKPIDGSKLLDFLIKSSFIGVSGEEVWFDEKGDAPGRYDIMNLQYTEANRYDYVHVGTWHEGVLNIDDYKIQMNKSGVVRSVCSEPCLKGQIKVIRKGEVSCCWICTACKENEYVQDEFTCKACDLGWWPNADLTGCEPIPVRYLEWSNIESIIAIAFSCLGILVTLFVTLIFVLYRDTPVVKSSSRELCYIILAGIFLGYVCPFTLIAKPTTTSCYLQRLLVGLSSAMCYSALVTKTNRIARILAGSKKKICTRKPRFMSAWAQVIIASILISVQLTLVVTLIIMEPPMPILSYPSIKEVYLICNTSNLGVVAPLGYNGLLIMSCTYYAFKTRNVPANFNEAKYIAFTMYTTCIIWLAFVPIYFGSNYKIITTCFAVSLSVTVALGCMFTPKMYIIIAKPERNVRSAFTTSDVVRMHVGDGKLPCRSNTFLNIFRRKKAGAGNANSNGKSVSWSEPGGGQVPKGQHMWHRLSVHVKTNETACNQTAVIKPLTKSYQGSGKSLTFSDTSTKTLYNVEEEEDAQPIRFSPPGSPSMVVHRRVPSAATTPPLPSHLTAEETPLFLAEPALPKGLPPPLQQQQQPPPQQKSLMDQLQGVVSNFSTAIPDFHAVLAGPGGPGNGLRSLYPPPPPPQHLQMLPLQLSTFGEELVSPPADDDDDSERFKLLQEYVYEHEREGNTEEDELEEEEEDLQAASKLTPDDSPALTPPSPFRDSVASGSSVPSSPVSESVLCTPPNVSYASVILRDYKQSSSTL

As to `Cc1nc(C#Cc2cccnc2)cs1` [MTEP, 3-[(2-methyl-1,3-thiazol-4-yl)ethynyl]pyridine, reference compound], the “inhibition of marble burying” value in the data set with male CD-1 mice (15 mg/kg ip, positive control) is reported as “significant effect”. Moreover, the “progressive ratio responding for OSS stimuli” value in the data set on C57Bl/6J mice [1] (1.5, 5, 15 mg/kg i.p.) is recorded as “dose-dependently reduced”.
On to `Cc1ccc2ccc(-c3cc(F)cc(C#N)c3)cc2n1` [Compound 3, reference compound], for which the “% Glu Max” value on rat mGlu5 [2] (average of n ≥ 3) amounted to 1.2 ± 0.3%. The IC50 on rat mGlu5 [2] (read-out: mGlu5 IC50, calcium mobilization, EC80 glutamate, HEK293A cells expressing rat mGlu5, average of n ≥ 3) is 9.5 ± 1.6 nM.
Regarding `Cc1nc2cc(-c3cc(F)cc(C#N)c3)ccc2s1` [Compound 18, 3-fluoro-5-(2-methylbenzo[d]thiazol-5-yl)benzonitrile], on rat mGlu5 [2], the IC50 was 61 ± 7 nM. In addition, the “% Glu Max” value at rat mGlu5 [2] (average of n ≥ 3) is on record as 0.63 ± 0.12%. For the same molecule, the “block of radioligand binding” value at rat mGlu5 [3] ([3H]3-methoxy-5-(pyridin-2-ylethynyl)pyridine, at the highest concentration) was “almost completely block the binding of the radioligand”. Further, the “Ki for binding relative to potency in the functional assay” value at rat mGlu5 [3] ([3H]methoxyPEPy competition versus calcium mobilization IC50) was “approximately eight fold less”. Also, in data set [4], the “blockade of the glutamate response” value is “near complete blockade”. Moreover, the “selectivity, activity against mGlu1” value on mGlu1 is “inactive”. Further, at mGlu2, the “selectivity, activity against mGlu2” value is “inactive”. The “selectivity, activity against mGlu3” value at mGlu3 was “inactive”. Also, the “selectivity, activity against mGlu4” value on mGlu4 is “inactive”. Moreover, the “selectivity, activity against mGlu7” value on mGlu7 was “inactive”. At mGlu8, the “selectivity, activity against mGlu8” value is “inactive”. The “% Parent Remaining” value was 18% in data set [5] and 20% in [6]. Also, the fraction unbound at 4 h, 1000 ng/g was 0.001 in data set [7], 0.005 in data set [8] and 0.006 in data set [9]. In addition, the Tmax in data set [10] (setting [12]) was 15 min. Also, the concentration at 30 min in data set [10] (setting [12]) is 3.75 µM. This molecule also displayed an exposure AUC(0-t) in data set [10] (male, CD-1, mouse, plasma, ip, 10 mg/kg) of 801 ng·h/mL. Further, the AUC0-6h in brain in data set [10] (setting [13]) turned out to be 1530 ng·h/g. Besides, the “brain exposure until the one hour time point” value in data set [10] (setting [13]) was “above 500 ng/g”. For the same molecule, the “exposure in brain relative to plasma” value in [10] (mouse, 10 mg/kg intraperitoneal, AUC0-6h) is reported as “nearly two fold higher”. Besides, the “brain exposure expected at 30 mg/kg” value in [10] (mouse, assuming a dose linear increase in exposure from the 10 mg/kg study) is greater than 10 µM. Moreover, the “inhibition of marble burying” value in the data set with male CD-1 mice (30 mg/kg ip) is given as “Significant inhibition”. Besides, the “progressive ratio responding for OSS stimuli” value with C57Bl/6J mice [1] (3, 10, 30 mg/kg i.p.) is reported as “dose dependently reduce”. Also, in the data set on C57Bl/6J mice [11], the “progressive ratio responding for food reinforcer” value is “no significant effects”.
